Tests used:
Hepatitis C virus [1] = experiment: Drug resistance, ratio of EC50 for HCV 1a H77 with NS5B polymerase G554D mutation to EC50 for wild type HCV 1a H77 infected in chimpanzee measured on day 16; assay type: functional, Hepacivirus hominis, genotype 1a H77
Hepatitis C virus [2] = experiment: Drug resistance, ratio of EC50 for HCV 1b strain N with NS5B polymerase C316Y mutation to EC50 for wild type HCV 1b strain N infected in chimpanzee measured on day 28; assay type: functional, Hepacivirus hominis, genotype 1b strain N
[3] = Oral bioavailability in monkey at 5 mg/kg; assay type: ADME, organism-based, Macaca mulatta; settings: rhesus monkey, in vivo
Hepatitis C virus [4] = experiment: Antiviral activity against HCV 1a H77 after 4 days by RT-PCR in presence of 40% human serum; assay type: functional, organism-based, Hepacivirus hominis; settings: genotype 1a H77, 96 h
Outline: (§1)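 They were exposed for 4 days to half-log inhibitor dilutions in medium with 5% FBS plus 40% human serum, to assess protein binding. Replicon RNA copy number was then measured by TaqMan real-time RT-PCR on extracted total RNA.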

Hepatitis C virus [5] = experiment: Antiviral activity against HCV 1a H77 infected in chimpanzee assessed as reduction in viral load at 30 mg/kg, po BID for 14 days measured on day 2 postdosing; assay type: functional, Hepacivirus hominis, genotype 1a H77
Outline: (§2)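 One chimpanzee infected with genotype 1a and one with genotype 1b were dosed orally with 30 mg/kg BID for 14 days. Serum viral load was measured by TaqMan quantitative RT-PCR. A pretreatment serum sample (day 0) served as the baseline.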

[6] = AUC in monkey at 5 mg/kg, po; assay type: ADME, organism-based, Macaca mulatta; set-up: dose 5 mg/kg, route oral; settings: rhesus monkey, plasma
Outline: (§3)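 Rats, dogs and monkeys received one oral 5 mg/kg dose in polyethylene glycol 400. Serum was sampled at 0.3, 0.5, 1, 2, 4, 6, 9, 12 and 24 h. Plasma drug was extracted by acetonitrile protein precipitation with internal standard and quantified by LC-MS against spiked standards (peak-area ratio, linear regression). Limit of quantitation was about 20 ng/ml.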

[7] = Cmax in rat at 5 mg/kg, po; assay type: ADME, organism-based; set-up: dose 5 mg/kg, route oral; settings: in vivo; outline: as §3
[8] = Oral bioavailability in dog at 5 mg/kg; assay type: ADME, organism-based, Canis lupus familiaris; settings: in vivo
[9] = Cmax in HCV 1b strain N infected chimpanzee at 30 mg/kg, po BID for 14 days measured after 2 hrs of postdose; assay type: ADME, organism-based, Pan troglodytes; set-up: dose 30 mg/kg, route oral; settings: in vivo
Hepatitis C virus [10] = experiment: Drug resistance, ratio of EC50 for HCV 1a H77 with NS5B polymerase Y448C mutation to EC50 for wild type HCV 1a H77 infected in chimpanzee measured on day 28; assay type: functional, Hepacivirus hominis, genotype 1a H77
Hepatitis C virus [11] = experiment: Antiviral activity against HCV 1b strain N with NS5B polymerase C316Y mutation infected in chimpanzee measured on day 2; assay type: functional, organism-based, Hepacivirus hominis; settings: genotype 1b strain N, 48 h
Hepatitis C virus [12] = experiment: Drug resistance, ratio of EC50 for HCV 1b strain N with NS5B polymerase C316Y mutation to EC50 for wild type HCV 1b strain N infected in chimpanzee measured on day 5; assay type: functional, Hepacivirus hominis, genotype 1b strain N
[13] = Cmax in monkey at 5 mg/kg, po; assay type: ADME, organism-based, Macaca mulatta; set-up: dose 5 mg/kg, route oral; settings: rhesus monkey, in vivo; outline: as §3
Hepatitis C virus [14] = experiment: Drug resistance, ratio of EC50 for HCV 1b strain N with NS5B polymerase C316Y mutation to EC50 for wild type HCV 1b strain N infected in chimpanzee measured on day 11; assay type: functional, Hepacivirus hominis, genotype 1b strain N
Hepatitis C virus [15] = experiment: Ratio of EC50 for HCV 1a H77 in presence of 40% human serum to EC50 for HCV 1a H77 in absence of human serum; assay type: functional, Hepacivirus hominis, genotype 1a H77
Outline: (§4)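 Cells carrying the subgenomic replicon (genotype 1b strain N, or chimeric 1a H77/1b Con1) were maintained in DMEM with 10% FBS and 400 µg/ml G418. The next day they were given medium with 5% FBS and half-log inhibitor dilutions, with or without 40% human serum, for 4 days. Replicon RNA copy number was measured by TaqMan RT-PCR.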

[16] = Cmax in HCV 1a H77 infected chimpanzee at 30 mg/kg, po BID for 14 days measured after 2 hrs of postdose; assay type: ADME, organism-based, Pan troglodytes; set-up: dose 30 mg/kg, route oral; settings: in vivo
Outline: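 Chimpanzees were dosed orally at 30 mg/kg BID for 14 days. Plasma drug was measured by LC-MS. For the genotype 1a animal, the value is the mean of three samples taken 2 h after the a.m. dose on days 2, 3 and 4.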

Hepatitis C virus [17] = experiment: Inhibition of HCV 1b strain N NS5B polymerase by [3H]UTP incorporation assay; set-up: species or system Hepatitis C virus subtype 1b
[18] = Half life in monkey at 5 mg/kg, po; assay type: ADME, organism-based, Macaca mulatta; set-up: dose 5 mg/kg, route oral; settings: rhesus monkey, in vivo; outline: as §3
Hepatitis C virus [19] = experiment: Antiviral activity against HCV 1b strain N after 4 days by RT-PCR in presence of 40% human serum; assay type: functional, organism-based, Hepacivirus hominis; settings: genotype 1b strain N, 96 h; outline: as §1
Hepatitis C virus [20] = experiment: Ratio of EC50 for HCV 1b strain N in presence of 40% human serum to EC50 for HCV 1b strain N in absence of human serum; assay type: functional, Hepacivirus hominis, genotype 1b strain N; outline: as §4
[21] = Oral bioavailability in rat at 5 mg/kg; assay type: ADME, organism-based; settings: in vivo
[22] = AUC in dog at 5 mg/kg, po; assay type: ADME, organism-based, Canis lupus familiaris; set-up: dose 5 mg/kg, route oral; settings: plasma; outline: as §3
[23] = Inhibition of HCV 1a H77 NS5B polymerase by [3H]UTP incorporation assay; set-up: species or system Hepatitis C virus (isolate H77)
Hepatitis C virus [24] = experiment: Antiviral activity against HCV 1b strain N with NS5B polymerase C316Y mutation infected in chimpanzee measured on day 11; assay type: functional, organism-based, Hepacivirus hominis; settings: genotype 1b strain N, 264 h
Hepatitis C virus [25] = experiment: Antiviral activity against HCV 1a H77 with NS5B polymerase G554D mutation infected in chimpanzee measured on day 16; assay type: functional, organism-based, Hepacivirus hominis; settings: genotype 1a H77, 384 h
Hepatitis C virus [26] = experiment: Antiviral activity against HCV 1b strain N with NS5B polymerase C316Y mutation infected in chimpanzee measured on day 5; assay type: functional, organism-based, Hepacivirus hominis; settings: genotype 1b strain N, 120 h
Hepatitis C virus [27] = experiment: Drug resistance, ratio of EC50 for HCV 1a H77 with NS5B polymerase G554D mutation to EC50 for wild type HCV 1a H77 infected in chimpanzee measured on day 2; assay type: functional, Hepacivirus hominis, genotype 1a H77
Hepatitis C virus [28] = experiment: Drug resistance, ratio of EC50 for HCV 1b strain N with NS5B polymerase C316Y mutation to EC50 for wild type HCV 1b strain N infected in chimpanzee measured on day 2; assay type: functional, Hepacivirus hominis, genotype 1b strain N
Hepatitis C virus [29] = experiment: Antiviral activity against HCV 1a H77 with NS5B polymerase Y448C mutation infected in chimpanzee measured on day 28; assay type: functional, organism-based, Hepacivirus hominis; settings: genotype 1a H77, 672 h
[30] = Half life in rat at 5 mg/kg, po; assay type: ADME, organism-based; set-up: dose 5 mg/kg, route oral; settings: in vivo; outline: as §3
Hepatitis C virus [31] = experiment: Antiviral activity against HCV 1b strain N infected in chimpanzee assessed as reduction in viral load at 30 mg/kg, po BID for 14 days measured on day 2 postdosing; assay type: functional, Hepacivirus hominis, genotype 1b strain N; outline: as §2
[32] = Half life in dog at 5 mg/kg, po; assay type: ADME, organism-based, Canis lupus familiaris; set-up: dose 5 mg/kg, route oral; settings: in vivo; outline: as §3
Hepatitis C virus [33] = experiment: Drug resistance, ratio of EC50 for HCV 1a H77 with NS5B polymerase G554D mutation to EC50 for wild type HCV 1a H77 infected in chimpanzee measured on day 5; assay type: functional, Hepacivirus hominis, genotype 1a H77
Hepatitis C virus [34] = experiment: Antiviral activity against HCV 1a H77 after 4 days by RT-PCR; assay type: functional, organism-based, Hepacivirus hominis; settings: genotype 1a H77, 96 h
Outline: (§5)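 Subgenomic replicon cells (genotype 1b strain N, or chimeric 1a H77/1b Con1) grown in DMEM with 10% FBS and 400 µg/ml G418. Next day, the medium was switched to 5% FBS with inhibitor in half-log dilutions. After 4 days, total RNA was extracted and replicon RNA copies were counted by TaqMan real-time RT-PCR. Potency came from the fall in copy number.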

Hepatitis C virus [35] = experiment: Antiviral activity against HCV 1a H77 with NS5B polymerase G554D mutation infected in chimpanzee measured on day 2; assay type: functional, organism-based, Hepacivirus hominis; settings: genotype 1a H77, 48 h
Hepatitis C virus [36] = experiment: Antiviral activity against HCV 1b strain N after 4 days by RT-PCR; assay type: functional, organism-based, Hepacivirus hominis; settings: genotype 1b strain N, 96 h; outline: as §5
Hepatitis C virus [37] = experiment: Antiviral activity against HCV 1a H77 with NS5B polymerase G554D mutation infected in chimpanzee measured on day 5; assay type: functional, organism-based, Hepacivirus hominis; settings: genotype 1a H77, 120 h
[38] = Cmax in dog at 5 mg/kg, po; assay type: ADME, organism-based, Canis lupus familiaris; set-up: dose 5 mg/kg, route oral; settings: in vivo; outline: as §3
[39] = Tmax in monkey at 5 mg/kg, po; assay type: ADME, organism-based, Macaca mulatta; set-up: dose 5 mg/kg, route oral; settings: rhesus monkey, in vivo; outline: as §3
[40] = Tmax in rat at 5 mg/kg, po; assay type: ADME, organism-based; set-up: dose 5 mg/kg, route oral; settings: in vivo; outline: as §3
[41] = AUC in rat at 5 mg/kg, po; assay type: ADME, organism-based; set-up: dose 5 mg/kg, route oral; settings: plasma; outline: as §3
Hepatitis C virus [42] = experiment: Antiviral activity against HCV 1b strain N with NS5B polymerase C316Y mutation infected in chimpanzee measured on day 28; assay type: functional, organism-based, Hepacivirus hominis; settings: genotype 1b strain N, 672 h
Hepatitis C virus [43] = experiment: Antiviral activity against wild type HCV 1b strain N infected in chimpanzee; assay type: functional, organism-based, Hepacivirus hominis; settings: genotype 1b strain N
[44] = Tmax in dog at 5 mg/kg, po; assay type: ADME, organism-based, Canis lupus familiaris; set-up: dose 5 mg/kg, route oral; settings: in vivo; outline: as §3

CC(C)CC[C@@]1(C)C(=O)C(C2=NS(=O)(=O)c3cc(NS(C)(=O)=O)ccc3N2)=C(O)c2ccccc21
fold change (FC) (Hepatitis C virus [1]): 3.9 | fold change (FC) (Hepatitis C virus [2]): 389 | bioavailability [3]: 15.2% | EC50 (Hepatitis C virus [4]): 143 nM | log10cfu (Hepatitis C virus [5]): 1.4 /ml | AUC [6]: 1500 ng·h/mL | Cmax [7]: 310 ng/mL | bioavailability [8]: 89.3% | Cmax [9]: 8590 ng/mL | fold change (FC) (Hepatitis C virus [10]): 2.3 | EC50 (Hepatitis C virus [11]): 25 nM | fold change (FC) (Hepatitis C virus [12]): 1330 | Cmax [13]: 520 ng/mL | fold change (FC) (Hepatitis C virus [14]): 2000 | fold change (FC) (Hepatitis C virus [15]): 13 | Cmax [16]: 5490 ng/mL | IC50 (Hepatitis C virus [17]): 0.33 nM | half-life [18]: 1.9 h | EC50 (Hepatitis C virus [19]): 42 nM | fold change (FC) (Hepatitis C virus [20]): 15 | bioavailability [21]: 62.7% | AUC [22]: 10500 ng·h/mL | IC50 [23]: 1.25 nM | EC50 (Hepatitis C virus [24]): 1800 nM | EC50 (Hepatitis C virus [25]): 13.8 nM | EC50 (Hepatitis C virus [26]): 1200 nM | fold change (FC) (Hepatitis C virus [27]): 2.2 | fold change (FC) (Hepatitis C virus [28]): 28 | EC50 (Hepatitis C virus [29]): 8.2 nM | half-life [30]: 7.6 h | log10cfu (Hepatitis C virus [31]): 2.5 /ml | half-life [32]: 10.7 h | fold change (FC) (Hepatitis C virus [33]): 1.3 | EC50 (Hepatitis C virus [34]): 11 nM | EC50 (Hepatitis C virus [35]): 7.7 nM | EC50 (Hepatitis C virus [36]): 3 nM | EC50 (Hepatitis C virus [37]): 4.5 nM | Cmax [38]: 1940 ng/mL | Tmax [39]: 2.7 h | Tmax [40]: 4.2 h | AUC [41]: 3300 ng·h/mL | EC50 (Hepatitis C virus [42]): 350 nM | EC50 (Hepatitis C virus [43]): 0.9 nM | Tmax [44]: 0.4 h

Reference: ChEMBL document CHEMBL1151437, “Activity of a potent hepatitis C virus polymerase inhibitor in the chimpanzee model” (Antimicrob Agents Chemother, 2007)
